Source: ChEMBL document CHEMBL5058577, “EUbOPEN Chemogenomics Library 2 (Multiplex)” (2022)

System: Fibroblast
Assay: Multiplex assay against human fibroblast
Format: toxicity, cell-based
In short: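 At seeding, live cells were stained with Hoechst33342, BioTracker Green Microtubule Cytoskeleton Dye, MitoTracker Red and Annexin V Alexa Fluor 680. After compound addition they were imaged on a CQ1 microscope at 37°C and 5% CO2, and CellPathfinder machine-learning gating sorted them into Hoechst high-intensity objects or normal cells, with normal cells further split into healthy, pyknosed or fragmented nuclei and pyknosed cells into mitotic or apoptotic. Tubulin, mitochondrial-mass and membrane-permeability phenotypes are given as per cents of cells with healthy nuclei.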

[1] = 12 h, 1 µM, compound concentration 1 uM, replicate 1
[2] = 12 h, 1 µM, compound concentration 1 uM, replicate 2
[3] = 12 h, 10 µM, compound concentration 10 uM, replicate 1
[4] = 12 h, 10 µM, compound concentration 10 uM, replicate 2
[5] = 24 h, 1 µM, compound concentration 1 uM, replicate 1
[6] = 24 h, 1 µM, compound concentration 1 uM, replicate 2
[7] = 24 h, 10 µM, compound concentration 10 uM, replicate 1
[8] = 24 h, 10 µM, compound concentration 10 uM, replicate 2
[9] = 48 h, 1 µM, compound concentration 1 uM, replicate 1
[10] = 48 h, 1 µM, compound concentration 1 uM, replicate 2
[11] = 48 h, 10 µM, compound concentration 10 uM, replicate 1
[12] = 48 h, 10 µM, compound concentration 10 uM, replicate 2

## N[C@](CC1c2ccccc2Oc2ccccc21)(C(=O)O)[C@H]1C[C@@H]1C(=O)O
[1]
  Population Apoptotic (%): 44%
  Population Fragmented Nuclei (%): 12%
  Population Healthy Nuclei (%): 73%
  Population Hoechst High Intensity Objects (%): 4%
  Population Membrane Permeable-Phenotype (%): 0%
  Population Mitochondria Different-Phenotype (%): 1%
  Population Mitotic Cells (%): 56%
  Population Normal (%): 95%
  Population Pyknosed Nuclei (%): 13%
  Population Tubulin-Different-Phenotype (%): 27%
  Total Cell Count: 189
[2]
  Population Apoptotic (%): 58%
  Population Fragmented Nuclei (%): 18%
  Population Healthy Nuclei (%): 59%
  Population Hoechst High Intensity Objects (%): 1%
  Population Membrane Permeable-Phenotype (%): 7%
  Population Mitotic Cells (%): 41%
  Population Normal (%): 98%
  Population Pyknosed Nuclei (%): 21%
  Population Tubulin-Different-Phenotype (%): 37%
  Total Cell Count: 113
[3]
  Population Apoptotic (%): 50%
  Population Fragmented Nuclei (%): 13%
  Population Healthy Nuclei (%): 66%
  Population Hoechst High Intensity Objects (%): 1%
  Population Membrane Permeable-Phenotype (%): 2%
  Population Mitochondria Different-Phenotype (%): 2%
  Population Mitotic Cells (%): 50%
  Population Normal (%): 98%
  Population Pyknosed Nuclei (%): 20%
  Population Tubulin-Different-Phenotype (%): 22%
  Total Cell Count: 203
[4]
  Population Apoptotic (%): 26%
  Population Fragmented Nuclei (%): 20%
  Population Healthy Nuclei (%): 59%
  Population Hoechst High Intensity Objects (%): 7%
  Population Membrane Permeable-Phenotype (%): 0%
  Population Mitochondria Different-Phenotype (%): 7%
  Population Mitotic Cells (%): 73%
  Population Normal (%): 92%
  Population Tubulin-Different-Phenotype (%): 33%
  Total Cell Count: 119
[5]
  Population Apoptotic (%): 68%
  Population Fragmented Nuclei (%): 12%
  Population Healthy Nuclei (%): 73%
  Population Hoechst High Intensity Objects (%): 2%
  Population Membrane Permeable-Phenotype (%): 2%
  Population Mitochondria Different-Phenotype (%): 2%
  Population Mitotic Cells (%): 32%
  Population Normal (%): 97%
  Population Pyknosed Nuclei (%): 13%
  Population Tubulin-Different-Phenotype (%): 25%
  Total Cell Count: 183
[6]
  Population Apoptotic (%): 33%
  Population Fragmented Nuclei (%): 27%
  Population Healthy Nuclei (%): 49%
  Population Hoechst High Intensity Objects (%): 4%
  Population Membrane Permeable-Phenotype (%): 6%
  Population Mitochondria Different-Phenotype (%): 1%
  Population Mitotic Cells (%): 66%
  Population Normal (%): 95%
  Population Pyknosed Nuclei (%): 22%
  Population Tubulin-Different-Phenotype (%): 44%
  Total Cell Count: 123
[7]
  Population Apoptotic (%): 57%
  Population Fragmented Nuclei (%): 10%
  Population Healthy Nuclei (%): 68%
  Population Hoechst High Intensity Objects (%): 1%
  Population Membrane Permeable-Phenotype (%): 1%
  Population Mitochondria Different-Phenotype (%): 3%
  Population Mitotic Cells (%): 42%
  Population Normal (%): 98%
  Population Pyknosed Nuclei (%): 20%
  Population Tubulin-Different-Phenotype (%): 30%
  Total Cell Count: 193
[8]
  Population Apoptotic (%): 35%
  Population Fragmented Nuclei (%): 18%
  Population Healthy Nuclei (%): 66%
  Population Hoechst High Intensity Objects (%): 2%
  Population Mitochondria Different-Phenotype (%): 4%
  Population Mitotic Cells (%): 64%
  Population Normal (%): 97%
  Population Pyknosed Nuclei (%): 15%
  Population Tubulin-Different-Phenotype (%): 34%
  Total Cell Count: 113
[9]
  Population Apoptotic (%): 62%
  Population Fragmented Nuclei (%): 17%
  Population Healthy Nuclei (%): 68%
  Population Hoechst High Intensity Objects (%): 2%
  Population Membrane Permeable-Phenotype (%): 0%
  Population Mitochondria Different-Phenotype (%): 2%
  Population Mitotic Cells (%): 37%
  Population Normal (%): 97%
  Population Pyknosed Nuclei (%): 14%
  Population Tubulin-Different-Phenotype (%): 26%
  Total Cell Count: 189
[10]
  Population Apoptotic (%): 23%
  Population Fragmented Nuclei (%): 36%
  Population Healthy Nuclei (%): 48%
  Population Hoechst High Intensity Objects (%): 8%
  Population Membrane Permeable-Phenotype (%): 9%
  Population Mitochondria Different-Phenotype (%): 5%
  Population Mitotic Cells (%): 76%
  Population Normal (%): 91%
  Population Tubulin-Different-Phenotype (%): 65%
  Total Cell Count: 125
[11]
  Population Apoptotic (%): 45%
  Population Fragmented Nuclei (%): 14%
  Population Healthy Nuclei (%): 68%
  Population Hoechst High Intensity Objects (%): 5%
  Population Membrane Permeable-Phenotype (%): 1%
  Population Mitochondria Different-Phenotype (%): 2%
  Population Mitotic Cells (%): 54%
  Population Normal (%): 94%
  Population Pyknosed Nuclei (%): 16%
  Population Tubulin-Different-Phenotype (%): 32%
  Total Cell Count: 198
[12]
  Population Apoptotic (%): 27%
  Population Fragmented Nuclei (%): 27%
  Population Healthy Nuclei (%): 63%
  Population Hoechst High Intensity Objects (%): 3%
  Population Membrane Permeable-Phenotype (%): 2%
  Population Mitotic Cells (%): 72%
  Population Normal (%): 96%
  Population Pyknosed Nuclei (%): 9%
  Population Tubulin-Different-Phenotype (%): 28%
  Total Cell Count: 115
